Assay results collected from several papers.
NPY1R: Neuropeptide Y receptor type 1 (NPY1R, Homo sapiens, UniProt P25929)
Transmembrane protease serine 6: Transmembrane protease serine 6 (Homo sapiens, UniProt Q8IU80)
EGFR: Epidermal growth factor receptor (EGFR, Homo sapiens, UniProt P00533)
BACE1: Beta-secretase 1 (BACE1, Homo sapiens, UniProt P56817)
AVPR2: Vasopressin V2 receptor (AVPR2, Homo sapiens, UniProt P30518)

The inhibition of COc1ccc(S(=O)(=O)N2CCCCC2)cc1C is reported as under 30% (NPY1R; ligand displacement; radioligand; 10 µM).
For CN1CCN(CCCOc2ccc3occc(=O)c3c2)CC1, the inhibition was 5% (Transmembrane protease serine 6; enzyme activity; inhibitor; fluorescence; 10 µM).
C#Cc1n[nH]c2c(-c3cn(C(C)c4ccccn4)c(=O)[nH]c3=O)cc(F)cc12 (centres unmarked) has an inhibition of -3.8% (EGFR; enzyme activity; inhibitor; 1 µM).
For OC[C@@]12C[C@@H]1[C@@H](n1cnc3c(NC(C4CCCC4)C4CCCC4)nc(Cl)cc31)[C@H](O)[C@@H]2O, the inhibition was 35% (Adenosine receptor A3 (ADORA3, Homo sapiens, UniProt P0DMS8); ligand displacement; radioligand; 10 µM).
Cn1cc(-c2cccc(N3CCc4c(sc5c4CC(C)(C)C5)C3=O)c2CO)cc(Nc2ccncn2)c1=O has an inhibition of 1% (Protein kinase C delta type (PRKCD, Homo sapiens, UniProt Q05655); enzyme activity; inhibitor; 1 µM).
The inhibition of CC(C)Cn1cnc2c(N)nc3ccccc3c21 is reported as 13% (NPY1R; ligand displacement; radioligand; 10 µM).
The inhibition of CC(C)N1CCC[C@H]1CNC(=O)c1cn(C2CCCC2)c(=O)c2c1c1ccccc1n2C is reported as 5% (NPY1R; ligand displacement; radioligand; 10 µM).
The inhibition of Cc1ncc(C)n2nc(/C=C/c3nc(N4CCCC4)cc(N4CCOCC4)n3)nc12 is reported as 4% (BACE1; enzyme activity; inhibitor; 10 µM).
The inhibition of O=C(Nc1cccnn1)N1CCN([C@@H]2CCOc3cc(C(F)(F)F)ccc32)CC1 is reported as 3% (BACE1; enzyme activity; inhibitor; 20 µM).
For CN1CCN(CCOc2ccc3occc(=O)c3c2)CC1, the inhibition was 6% (Transmembrane protease serine 6; enzyme activity; inhibitor; fluorescence; 10 µM).
Cc1ccc2nc(N3C(=O)C(O)=C(C(=O)OC(C)(C)C)C3c3ccc(-c4ccc(Cl)cc4)o3)sc2c1 (centres unmarked) gave an inhibition of 46% (UDP-N-acetylenolpyruvoylglucosamine reductase (murB, Escherichia coli K-12, UniProt P08373); enzyme activity; inhibitor; 20 µM).
For COCc1c(-c2cc3cc(C)cc(OC)c3s2)c2c(N)ncnn2c1CN1CCNC(=O)C1, the inhibition was 90.1% (Serine/threonine-protein kinase Nek5 (NEK5, Homo sapiens, UniProt Q6P3R8); cell-free assay; competition with immobilised ligand; 1 µM).
The inhibition of CC(C)C(CC(=O)NO)N=[N+]=[N-] (centres unmarked) is reported as 5% (Endoplasmic reticulum aminopeptidase 2 (ERAP2, Homo sapiens, UniProt Q6P179); enzyme activity; inhibitor; fluorescence; 300 µM).
For C[C@H](C(=O)N[C@H]1COc2ccccc2[C@@H]1S(C)(=O)=O)c1ccc(F)cc1, the inhibition was 3% (AVPR2; cell-free assay; 10 µM).
COc1cc(Nc2ncc(F)c(Nc3ccc4c(n3)NC(=O)C(C)(C)O4)n2)cc(OC)c1OC gave an inhibition of 92% (Serine/threonine-protein kinase TAO1 (TAOK1, Homo sapiens, UniProt Q7L7X3); binding; 10 µM).
With C#Cc1n[nH]c2c(-c3cn([C@@H](C)c4ccccc4)c(=O)[nH]c3=O)cc(F)cc12 the inhibition was 0.9% (EGFR; enzyme activity; inhibitor; 0.1 µM).
CN(CCN1CCC(OC(=O)Nc2ccccc2-c2ccccc2)CC1)C(=O)c1ccc(CN2CCC(C(N)=O)CC2)cc1 gave an inhibition of -7% (AVPR2; ligand displacement; radioligand; 1 µM).
CCN(CC)CCCC[C@H](NC(=O)[C@H](CC(C)C)NC(=O)[C@H](C)NC(=O)[C@H](Cc1ccccc1)NC(=O)c1ccc(C(C)(C)C)cc1)C(=O)N[C@@H](CO)C(=O)OC gave an inhibition of -4% (Type-1 angiotensin II receptor (AGTR1, Homo sapiens, UniProt P30556); ligand displacement; radioligand; 10 µM).
For Cn1cc(-c2cc(F)cc(N3CCn4c(cc5c4CCCC5)C3=O)c2CO)cc(Nc2ccc(N3CCN(C4COC4)CC3)cn2)c1=O, the inhibition was 2% (Serine/threonine-protein kinase mTOR (MTOR, Homo sapiens, UniProt P42345); enzyme activity; inhibitor; 0.1 µM).
For c1ccc(C(NCCNC(c2ccccc2)c2ccccc2)c2ccccc2)cc1, the inhibition was 29% (AVPR2; cell-free assay; 10 µM).
